Reference: ChEMBL document CHEMBL4619791, “3-Difluoroalkyl Quaternary Oxindoles Inhibit Macrophage Pyroptosis by Blocking Inflammasome Recruitment of Caspase-1” (ACS Med Chem Lett, 2020)
Calls of active or inactive are those of the source.

Key:
[1] = molecular target: NACHT, LRR and PYD domains-containing protein 3 (Mus musculus) (UniProt Q8R4B8); assay: Activation of NLRP3 inflammasome in LPS-primed mouse […] cells assessed as suppression of ATP-induced pyroptosis at 5 uM; format: cell-based; settings: J774.A1
Procedure, shortened: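 ATP used as a separate NLRP3 inflammasome activator in macrophages to induce pyroptosis.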

[2] = molecular target: T1, Gasdermin-D (Homo sapiens) (UniProt P57764); assay: Inhibition of N-terminal GSDMD p30 fragment-mediated pyroptotic-cell death in doxycyclin-treated human HEK293T cells assessed as cell death at 5 uM by LDH assay; format: cell-based; settings: HEK-293T
T1 sequence (whole entry): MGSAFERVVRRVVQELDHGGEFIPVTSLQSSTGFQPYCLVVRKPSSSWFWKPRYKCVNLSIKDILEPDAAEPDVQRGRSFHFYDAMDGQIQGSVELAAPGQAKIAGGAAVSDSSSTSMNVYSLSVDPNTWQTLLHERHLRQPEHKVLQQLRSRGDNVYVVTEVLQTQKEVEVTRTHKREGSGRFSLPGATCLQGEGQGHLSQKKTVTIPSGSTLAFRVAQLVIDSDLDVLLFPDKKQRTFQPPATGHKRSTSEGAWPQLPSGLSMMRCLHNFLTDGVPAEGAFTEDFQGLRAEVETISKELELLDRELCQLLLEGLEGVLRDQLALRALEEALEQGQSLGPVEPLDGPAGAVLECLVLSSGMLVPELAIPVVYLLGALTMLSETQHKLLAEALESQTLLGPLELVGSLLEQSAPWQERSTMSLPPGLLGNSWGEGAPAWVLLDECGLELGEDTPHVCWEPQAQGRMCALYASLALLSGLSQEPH

Caspase-1 (Mus musculus) [3] = molecular target: T2, Caspase-1 (Mus musculus) (UniProt P29452); assay: Inhibition of caspase-1 activity in LPS-primed immortalized mouse […] cells assessed as reduction in nigericin-induced Ac-YVAD-pNA cleavage using Ac-YVAD-pNA as substrate at 5 uM by FAM-FLICA reagent based confocal microscopy; format: cell-based; settings: J774.A1
T2 sequence (whole entry): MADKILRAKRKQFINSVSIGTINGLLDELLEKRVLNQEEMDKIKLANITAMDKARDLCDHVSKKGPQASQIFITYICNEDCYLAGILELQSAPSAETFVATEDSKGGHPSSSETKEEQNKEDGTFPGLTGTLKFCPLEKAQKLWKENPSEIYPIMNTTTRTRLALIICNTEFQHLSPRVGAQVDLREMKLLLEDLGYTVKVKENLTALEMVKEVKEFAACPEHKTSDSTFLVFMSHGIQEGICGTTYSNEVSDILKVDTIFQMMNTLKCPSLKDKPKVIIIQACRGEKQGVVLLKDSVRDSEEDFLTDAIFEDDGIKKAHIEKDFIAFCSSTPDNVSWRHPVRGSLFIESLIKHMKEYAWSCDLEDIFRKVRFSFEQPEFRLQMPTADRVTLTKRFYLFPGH
Procedure, shortened: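 Nigericin-treated macrophages. Active caspase-1 was detected two ways: in J774A.1 cells stained with the FAM-FLICA probe plus Hoechst, imaged by confocal microscopy and FLICA intensity quantified in ≥20 cells per group; and with the Ac-YVAD-pNA substrate. Mean ± SEM, n ≥ 3.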

Caspase-1 (Mus musculus) [4] = molecular target: T2, Caspase-1 (Mus musculus); assay: Inhibition of caspase-1 activity in LPS-primed immortalized mouse […] cells assessed as reduction in nigericin-induced caspase-1 cleavage at 5 uM by Western blot analysis; format: cell-based; settings: J774.A1
Procedure, shortened: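 Western blot of full-length and cleaved caspase-1 and caspase-8 in J774A.1 cells after nigericin, with tubulin as loading control. Bands quantified as bar graphs.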

J774.A1 = assay: Inhibition of caspase-1 recruitment to inflammasome in LPS-primed immortalized mouse […] cells assessed as nigericin-induced colocalization of caspase-1 and ASC at 5 uM by immunostaining based confocal microscopy; format: functional, cell-based
Procedure, shortened: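 Caspase-1 and ASC colocalization: Pearson's correlation coefficient calculated in 20 to 25 randomly selected cells.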

Caspase-4 (Mus musculus) = molecular target: T3, Caspase-4 (Mus musculus) (UniProt P70343); assay: Inhibition of pyroptosis-inducing caspase-11 in LPS-primed immortalized mouse […] cells assessed as cell death at 5 uM by LDH assay; format: cell-based; settings: J774.A1
T3 sequence (whole entry): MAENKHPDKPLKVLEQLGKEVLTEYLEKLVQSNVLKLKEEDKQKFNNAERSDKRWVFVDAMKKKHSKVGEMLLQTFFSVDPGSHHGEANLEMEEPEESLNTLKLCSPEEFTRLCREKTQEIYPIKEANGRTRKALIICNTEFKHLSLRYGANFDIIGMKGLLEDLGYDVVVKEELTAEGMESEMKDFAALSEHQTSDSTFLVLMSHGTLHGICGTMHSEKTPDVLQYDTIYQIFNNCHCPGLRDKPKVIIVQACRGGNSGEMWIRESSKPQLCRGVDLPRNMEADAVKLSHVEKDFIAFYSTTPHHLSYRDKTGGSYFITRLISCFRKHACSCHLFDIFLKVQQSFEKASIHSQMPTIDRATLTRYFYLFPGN
Procedure, shortened: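 Cell death induced by cytoplasmic LPS in J774A.1 cells, measured by LDH release. Mean ± SEM, n ≥ 3.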

Caspase-1 (Homo sapiens) [5] = molecular target: T4, Caspase-1 (Homo sapiens) (UniProt P29466); assay: Inhibition of ASC-mediated caspase-1 cleavage in human THP1 cells transfected with GFP-tagged ASC at 5 uM FACS analysis; format: cell-based; settings: THP-1
T4 sequence (whole entry): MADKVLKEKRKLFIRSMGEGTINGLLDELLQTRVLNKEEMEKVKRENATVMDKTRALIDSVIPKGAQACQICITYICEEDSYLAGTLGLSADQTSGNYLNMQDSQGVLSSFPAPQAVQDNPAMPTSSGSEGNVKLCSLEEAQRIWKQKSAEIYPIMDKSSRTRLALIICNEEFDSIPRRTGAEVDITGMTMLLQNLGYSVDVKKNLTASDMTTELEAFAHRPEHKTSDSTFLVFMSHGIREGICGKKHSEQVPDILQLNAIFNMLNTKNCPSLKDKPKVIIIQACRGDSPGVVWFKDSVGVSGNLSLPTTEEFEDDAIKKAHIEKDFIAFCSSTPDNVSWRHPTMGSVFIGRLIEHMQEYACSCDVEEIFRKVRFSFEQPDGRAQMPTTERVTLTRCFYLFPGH

Caspase-1 (Homo sapiens) [6] = molecular target: T4, Caspase-1 (Homo sapiens); assay: Inhibition of pronase-mediated caspase-1 degradation in HEK293 cell lysate at 5 uM measured after 30 mins by DARTS based Western blot analysis; format: cell-free
Procedure, shortened: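 DARTS assay: cell lysates pretreated with compound, then digested with different Pronase concentrations. Caspase-1 stability read by immunoblot against a histone H3 control.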

Mus musculus [7] = assay: Antiinflammatory activity against LPS-induced sepsis C57BL/6J mouse model assessed as reduction in alveolar epithelial architecture damage at 20 mg/kg, iv administered as single dose for 1 hr prior to LPS challenge and measured after 48 hrs by hematoxylin-eosin staining based inverted microscopy analysis; format: functional, organism-based
Mus musculus [8] = assay: Antiinflammatory activity against LPS-induced sepsis C57BL/6J mouse model assessed as reduction in serum IL-1beta level at 20 mg/kg, iv administered as single dose for 1 hr prior to LPS challenge and measured after 24 hrs of compound treatment by ELISA; format: functional, organism-based
BMDM = assay: Inhibition of pyroptosis in LPS-primed C57BL/6 mouse primary BMDM assessed as reduction in nigericin-induced cell death by LDH assay; format: functional, cell-based
Procedure, shortened: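 Primary murine macrophages primed with LPS and stimulated with nigericin across a dose range. IL-1β release, LDH release and Alamar blue measured. Means ± SE, ≥3 experimental replicates.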

Sequence of NACHT, LRR and PYD domains-containing protein 3 (Mus musculus) (Q8R4B8 whole entry, the tested form may be a part): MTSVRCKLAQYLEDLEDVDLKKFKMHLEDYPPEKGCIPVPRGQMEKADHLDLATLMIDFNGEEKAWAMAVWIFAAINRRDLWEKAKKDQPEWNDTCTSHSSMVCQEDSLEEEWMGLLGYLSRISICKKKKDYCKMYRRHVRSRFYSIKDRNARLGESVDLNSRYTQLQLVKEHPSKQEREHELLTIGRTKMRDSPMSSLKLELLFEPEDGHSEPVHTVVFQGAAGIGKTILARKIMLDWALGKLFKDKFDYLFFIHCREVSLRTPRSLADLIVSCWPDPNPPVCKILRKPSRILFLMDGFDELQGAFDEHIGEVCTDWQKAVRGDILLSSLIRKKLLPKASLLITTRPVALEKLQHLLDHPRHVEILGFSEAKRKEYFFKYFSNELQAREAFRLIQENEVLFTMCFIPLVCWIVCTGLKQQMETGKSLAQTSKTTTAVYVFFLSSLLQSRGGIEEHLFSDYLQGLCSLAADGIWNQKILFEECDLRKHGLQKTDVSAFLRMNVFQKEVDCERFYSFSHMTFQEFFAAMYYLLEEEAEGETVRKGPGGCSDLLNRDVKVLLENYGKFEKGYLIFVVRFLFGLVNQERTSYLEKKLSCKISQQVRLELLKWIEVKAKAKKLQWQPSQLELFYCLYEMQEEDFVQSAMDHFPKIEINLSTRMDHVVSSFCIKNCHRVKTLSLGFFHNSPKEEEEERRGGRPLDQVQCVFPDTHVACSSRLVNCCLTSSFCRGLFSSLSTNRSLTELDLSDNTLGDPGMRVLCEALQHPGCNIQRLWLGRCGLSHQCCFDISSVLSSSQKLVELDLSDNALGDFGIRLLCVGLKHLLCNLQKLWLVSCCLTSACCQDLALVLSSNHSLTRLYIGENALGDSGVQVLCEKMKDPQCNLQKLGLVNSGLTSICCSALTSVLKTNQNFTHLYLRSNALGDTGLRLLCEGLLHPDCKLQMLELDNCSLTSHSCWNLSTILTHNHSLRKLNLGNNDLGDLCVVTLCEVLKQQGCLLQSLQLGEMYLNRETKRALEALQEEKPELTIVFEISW

CCOC(CN1C(=O)C(NC(=O)Nc2ccc(C)cc2)(C(F)(F)C(=O)Nc2ccc(C)cc2)c2ccccc21)OCC (stereo unspecified)
active: Activity [1] | inhibition (Caspase-1 (Mus musculus) [3]) | inhibition (Caspase-1 (Mus musculus) [4]) | inhibition (J774.A1) | inhibition (Caspase-4 (Mus musculus)) | inhibition (Caspase-1 (Homo sapiens) [5]) | inhibition (Caspase-1 (Homo sapiens) [6]) | Activity (Mus musculus [7]) | Activity (Mus musculus [8]) | inhibition (BMDM) Dose-dependent effect
inactive: inhibition [2]
